Laboratory results published in ChEMBL document CHEMBL1932940, “Xanthohumol induces apoptosis in human malignant glioblastoma cells by increasing reactive oxygen species and activating MAPK pathways” (J Nat Prod, 2011).
Calls of active or inactive are those of the source. No cut-off for these calls is given here.

Key:
[1] = test system: T98G; assay: Induction of apoptosis in human T98G cells assessed as increase in caspase-3 expression level at 20 uM after 24 hrs by Western blot analysis; type: functional, cell-based
In short: (§1)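 T98G exposed to 20 μM for various times (0−48 h), NAC 5 mM where stated. Total lysates, or digitonin-permeabilized cytosolic and mitochondrial fractions (10000g, 15 min, 4 °C) for cytochrome c, blotted for caspase-3, caspase-9, PARP (1:1000), Bcl-2 (1:500), cytochrome c; β-actin loading control; ECL detection. Three experiments.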

[2] = test system: T98G; assay: Induction of apoptosis in human T98G cells assessed as decrease in Bcl-2 expression at 20 uM after 48 hrs by Western blot analysis in presence of 5 mM NAC; type: functional, cell-based; in short: as §1
[3] = test system: T98G; assay: Induction of cell cycle arrest in human T98G cells assessed as accumulation at G0/G1 phase at 1 to 20 uM after 48 hrs by flow cytometric analysis; type: functional, cell-based
In short: (§2)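 2 × 10^5 cells per dish exposed 48 h (1−20 μM per legend); harvested, fixed in cold 70% ethanol at −20 °C, stained with propidium iodide plus RNase A (100 U/mL) 30 min at room temperature; percentage in G1, S, G2/M by flow cytometry. Three experiments in triplicate.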

[4] = molecular target: T1, Mitogen-activated protein kinase; ERK1/ERK2 (Homo sapiens) (UniProt P27361+P28482); assay: Induction of Erk1/2 phosphorylation in human T98G cells at 20 uM measured every 5 mins for 2 hrs by Western blot analysis; type: cell-based
In short: (§3)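 T98G exposed to 20 μM for 5−120 min or 24 h, with or without 5 mM NAC. Lysates (Tris/deoxycholate/SDS/IGEPAL with protease and phosphatase inhibitors) immunoblotted with anti-p-ERK, ERK1/2 (1:1000), p-p38, p38; ECL detection; phospho signals normalized to total ERK1/2 or p38. Three experiments.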

[5] = test system: T98G; assay: Induction of apoptosis in human T98G cells assessed as increase in mitochondrial depolarization at 20 uM after 24 hrs by […] fluorescence analysis; type: functional
In short: (§4)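 T98G treated with 20 μM for 4−24 h (NAC 5 mM where stated), then loaded with 5 nM TMRE for 30 min at 37 °C; fluorescence by flow cytometry (FL-2); percentage of cells with depolarized mitochondria reported. Three experiments in triplicate (n = 3 for NAC set).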

[6] = test system: T98G; assay: Induction of apoptosis in human T98G cells assessed as increase in mitochondrial depolarization at 20 uM by […] fluorescence analysis; type: functional, cell-based; settings: TDE = time-dependent effect; in short: as §4
[7] = test system: T98G; assay: Induction of apoptosis in human T98G cells assessed as caspase activation at 20 uM after 24 hrs pretreated with 25 uM pancaspase inhibitor Z-VAD-FMK; type: functional, cell-based
In short: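 T98G pretreated with Z-VAD-FMK (25 μM), then exposed to test agent; apoptotic (hypodiploid) nuclei quantified by propidium iodide flow cytometry. Means ± SEM, three experiments in triplicate.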

[8] = test system: T98G; assay: Induction of cell cycle arrest in human T98G cells assessed as accumulation at S phase at 1 to 20 uM after 48 hrs by flow cytometric analysis; type: functional, cell-based; in short: as §2
[9] = test system: T98G; assay: Induction of cell cycle arrest in human T98G cells assessed as accumulation at G2/M phase at 1 to 20 uM after 48 hrs by flow cytometric analysis; type: functional, cell-based; in short: as §2
[10] = test system: T98G; assay: Anticancer activity against human T98G cells assessed as decrease in cell viability after 48 hrs by MTT assay; type: functional, cell-based
In short: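 Cells (T98G, U87-MG, NHA; 3 × 10^4 per well) plated, next day exposed to serial dilutions (1−50 μM) for 48 h at 37 °C, 5% CO2. MTT (5 mg/mL) added for 3 h; crystals solubilized in 50% DMF/20% SDS pH 4.5; OD at 620 nm. Viability = % of DMSO (0.1% final) controls. Means ± SEM, three experiments in triplicate.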

[11] = test system: T98G; assay: Induction of apoptosis in human T98G cells assessed as increase in cleaved PARP protein level at 20 uM after 24 hrs by Western blot analysis; type: functional, cell-based; in short: as §1
[12] = molecular target: T1, Mitogen-activated protein kinase; ERK1/ERK2 (Homo sapiens); assay: Induction of Erk1/2 phosphorylation in human T98G cells at 20 uM measured every 5 mins for 2 hrs by Western blot analysis in presence of 5 mM of NAC; type: cell-based; in short: as §3
[13] = molecular target: MAP kinase p38 (Homo sapiens) (UniProt O15264+Q15759+Q16539+P53778); assay: Induction of p38 phosphorylation in human T98G cells at 20 uM measured after 24 hrs by Western blot analysis; type: cell-based; in short: as §3
[14] = test system: T98G; assay: Induction of apoptosis in human T98G cells after 48 hrs by propidium iodide staining-based flow cytometric analysis; type: functional, cell-based
In short: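 Cells treated 1−50 μM for 24 or 48 h, washed in PBS, resuspended in 0.1% sodium citrate, 0.1% Triton X-100, 50 μg/mL propidium iodide, 30 min at 4 °C in dark. Nuclei analyzed by flow cytometry, DNA on log scale, debris gated out; percent hypodiploid (sub-G1) nuclei reported. Three experiments in triplicate.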

[15] = test system: T98G; assay: Induction of apoptosis in human T98G cells assessed as increase in caspase-9 expression level at 20 uM after 8 hrs by Western blot analysis; type: functional, cell-based; in short: as §1
[16] = molecular target: T1, Mitogen-activated protein kinase; ERK1/ERK2 (Homo sapiens); assay: Induction of Erk1/2 phosphorylation in human T98G cells at 20 uM measured after 24 hrs by Western blot analysis; type: cell-based; in short: as §3
[17] = test system: T98G; assay: Induction of apoptosis in human T98G cells assessed as increase in ROS production at 20 uM after 48 hrs by DCFH-DA staining-based flow cytometric analysis in presence of 5 mM NAC; type: functional, cell-based
[18] = test system: T98G; assay: Induction of apoptosis in human T98G cells assessed as cell death at 20 uM after 48 hrs by propidium iodide staining based flow cytometric analysis; type: functional
In short: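 T98G cells grown in DMEM with 10% heat-inactivated FBS and 2 mM L-glutamine at 37 °C, 5% CO2, then exposed 24–48 h (range 1–50 μM). Percent hypodiploid nuclei counted by flow cytometry, debris gated out. Three experiments in triplicate, mean ± SEM.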

[19] = test system: T98G; assay: Induction of apoptosis in human T98G cells assessed as decrease in Bcl-2 expression at 20 uM after 48 hrs by Western blot analysis; type: functional, cell-based; in short: as §1
[20] = test system: U-87 MG; assay: Induction of cell cycle arrest in human U87MG cells assessed as accumulation at S phase at 1 to 20 uM after 48 hrs by flow cytometric analysis; type: functional, cell-based; settings: U-87MG ATCC; in short: as §2
[21] = test system: T98G; assay: Induction of apoptosis in human T98G cells at 20 uM after 48 hrs by flow cytometric analysis pretreated with 20 uM Erk inhibitor PD98059 for 30 mins; type: functional; design: scale not given: the % may be the effect or the level left
In short: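 T98G pretreated with PD98059 (20 μM, 30 min), SB203580 (5 μM, 1 h) or SP600125 (5 μM, 1 h), then exposed to 20 μM for 48 h; hypodiploid nuclei quantified by propidium iodide flow cytometry. Means ± SEM, three experiments in triplicate.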

[22] = test system: T98G; assay: Induction of apoptosis in human T98G cells assessed as increase in ROS production at 20 uM measured every 5 mins for 5 to 120 mins by DCFH-DA staining-based flow cytometric analysis; type: functional, cell-based
In short: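 T98G incubated with 20 μM, with or without 5 mM NAC pretreatment, for 5−120 min or 24 h; washed, resuspended at 2 × 10^5 cells/mL in HBSS with 10 μM DCFH-DA, 20 min at 37 °C; DCF fluorescence read by flow cytometry (FL1), also viewed by fluorescence microscopy.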

[23] = Toxicity in mouse; type: organism-based; settings: in vivo
[24] = test system: T98G; assay: Induction of apoptosis in human T98G cells assessed as cleavage PARP protein level at 20 uM after 24 hrs by Western blot analysis in presence of 5 mM NAC; type: functional, cell-based; in short: as §1

T1 sequence (P27361 whole entry, looked up): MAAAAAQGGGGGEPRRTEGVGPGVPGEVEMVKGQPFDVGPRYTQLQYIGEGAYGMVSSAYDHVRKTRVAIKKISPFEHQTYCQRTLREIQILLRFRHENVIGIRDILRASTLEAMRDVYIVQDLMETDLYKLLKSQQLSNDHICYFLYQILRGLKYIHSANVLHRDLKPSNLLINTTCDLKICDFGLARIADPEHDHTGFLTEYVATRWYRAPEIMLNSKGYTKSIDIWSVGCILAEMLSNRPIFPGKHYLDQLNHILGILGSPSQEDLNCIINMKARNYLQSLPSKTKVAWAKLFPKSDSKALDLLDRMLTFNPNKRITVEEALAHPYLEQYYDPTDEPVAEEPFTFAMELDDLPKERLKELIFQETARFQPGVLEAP
T1 sequence (P28482 whole entry, looked up): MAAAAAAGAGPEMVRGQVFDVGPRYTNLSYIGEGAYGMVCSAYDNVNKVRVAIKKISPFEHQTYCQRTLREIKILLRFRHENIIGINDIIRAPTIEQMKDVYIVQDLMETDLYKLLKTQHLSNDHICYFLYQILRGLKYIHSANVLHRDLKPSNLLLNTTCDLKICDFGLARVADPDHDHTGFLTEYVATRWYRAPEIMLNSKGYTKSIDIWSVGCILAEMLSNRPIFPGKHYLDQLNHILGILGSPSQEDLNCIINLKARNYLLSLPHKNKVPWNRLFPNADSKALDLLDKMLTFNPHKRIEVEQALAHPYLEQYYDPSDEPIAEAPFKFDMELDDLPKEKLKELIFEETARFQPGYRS

Q: With COc1cc(O)c(CC=C(C)C)c(O)c1C(=O)/C=C/c1ccc(O)cc1 [XANTHOHUMOL] as the compound, how does the Activity [1] read?
A: The Activity was “Active”.

Q: And the Activity [2]?
A: The Activity was “inactive”.

Q: What about the Activity [3] of the same compound?
A: Its Activity is “inactive”.

Q: What about the Activity [4] of the same compound?
A: The Activity was “Active”.

Q: What about the Activity [5] of the same compound?
A: Its Activity is 50%.

Q: And the Activity [6]?
A: Its Activity is “tde”.

Q: What about the Activity [7] of the same compound?
A: The Activity was “inactive”.

Q: What about the Activity [8] of the same compound?
A: Its Activity is “inactive”.

Q: And the Activity [9]?
A: The Activity was “inactive”.

Q: And the Activity [10]?
A: Its Activity is “Dose-dependent effect”.

Q: What about the Activity [11] of the same compound?
A: The Activity was “Active”.

Q: And the Activity [12]?
A: Its Activity is “inactive”.

Q: What about the Activity [13] of the same compound?
A: The Activity was “inactive”.

Q: What about the Activity [14] of the same compound?
A: Its Activity is “Dose-dependent effect”.

Q: What about the Activity [15] of the same compound?
A: Its Activity is “Active”.

Q: And the Activity [16]?
A: The Activity was “Active”.

Q: What about the Activity [17] of the same compound?
A: Its Activity is “inactive”.

Q: What about the Activity [18] of the same compound?
A: The Activity was 40%.

Q: And the Activity [19]?
A: The Activity was “Active”.

Q: What about the Activity [20] of the same compound?
A: The Activity was “inactive”.

Q: What about the Activity [21] of the same compound?
A: The Activity was 50%.

Q: What about the Activity [22] of the same compound?
A: Its Activity is “Active”.

Q: What about the LD50 [23] of the same compound?
A: Its LD50 is 500 mg/kg.

Q: And the Activity [24]?
A: Its Activity is “inactive”.
